From ChEMBL document CHEMBL2169850, “3,6-bis(3-alkylguanidino)acridines as DNA-intercalating antitumor agents” (Eur J Med Chem, 2012)
Calls of active or inactive are those of the source. The calls are words filed in the database; no cut-off is given here.

What was measured:
[1] = system: HL-60; experiment: Cell cycle arrest in human HL60 cells assessed as accumulation at G2/M phase at 5 uM incubated for 48 hrs by flow cytometry (reference value: 16.42 +/- 1.03%); format: functional
[2] = system: HL-60; experiment: Cell cycle arrest in human HL60 cells assessed as accumulation at G2/M phase at 15 uM incubated for 24 hrs by flow cytometry (reference value: 19.62 +/- 0.96%); format: functional
[3] = system: HL-60; experiment: Cell cycle arrest in human HL60 cells assessed as accumulation at S phase at 15 uM incubated for 72 hrs by flow cytometry (reference value: 40.30 +/- 3.15%); format: functional
[4] = system: HL-60; experiment: Cell cycle arrest in human HL60 cells assessed as accumulation at S phase at 25 uM incubated for 48 hrs by flow cytometry (reference value: 45.29 +/- 1.23%); format: functional
[5] = system: HL-60; experiment: Cell cycle arrest in human HL60 cells assessed as accumulation at S phase at 15 uM incubated for 48 hrs by flow cytometry (reference value: 45.29 +/- 1.23%); format: functional
[6] = system: HL-60; experiment: Cell cycle arrest in human HL60 cells assessed as accumulation at G1 phase at 15 uM incubated for 72 hrs by flow cytometry (reference value: 47.02 +/- 6.19%); format: functional
[7] = system: HL-60; experiment: Cell cycle arrest in human HL60 cells assessed as accumulation at G1 phase at 5 uM incubated for 72 hrs by flow cytometry (reference value: 47.02 +/- 6.19%); format: functional
[8] = system: HL-60; experiment: Cell cycle arrest in human HL60 cells assessed as accumulation at G1 phase at 5 uM incubated for 48 hrs by flow cytometry (reference value: 38.29 +/- 0.22%); format: functional
[9] = system: HL-60; experiment: Cell cycle arrest in human HL60 cells assessed as accumulation at G1 phase at 15 uM incubated for 24 hrs by flow cytometry (reference value: 35.96 +/- 1.63%); format: functional
[10] = system: HL-60; experiment: Antiproliferative activity against human HL60 cells assessed as cell number at 15 uM incubated for 72 hrs by Coulter counting method; format: functional
In short: (§1)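 HL-60 cells in RPMI with 10% heat-inactivated FCS, antibiotics and amphotericin, 37 °C, 5% CO2, seeded in 60 mm dishes. Compound added at 5, 15 or 25 µM for 24, 48 or 72 h. Absolute cell counts taken by Coulter counter and expressed as percentage of untreated control. Mean ± SD of at least three independent experiments; one-way ANOVA with Tukey test, p < 0.05.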

[11] = system: HL-60; experiment: Antiproliferative activity against human HL60 cells assessed as cell number at 15 uM incubated for 48 hrs by Coulter counting method; format: functional; in short: as §1
[12] = system: HL-60; experiment: Antiproliferative activity against human HL60 cells assessed as cell number at 25 uM incubated for 48 hrs by Coulter counting method; format: functional; in short: as §1
[13] = system: HL-60; experiment: Antiproliferative activity against human HL60 cells assessed as cell number at 5 uM incubated for 48 hrs by Coulter counting method; format: functional; in short: as §1
[14] = system: HL-60; experiment: Antiproliferative activity against human HL60 cells assessed as cell number at 25 uM incubated for 24 hrs by Coulter counting method; format: functional; in short: as §1
[15] = molecular target: T1, DNA topoisomerase 1 (Homo sapiens) (UniProt P11387); experiment: Inhibition of human topoisomerase 1 assessed as reduction in pBR322 DNA relaxation of relaxation at 5 uM by DNA unwinding assay
T1 sequence (whole entry): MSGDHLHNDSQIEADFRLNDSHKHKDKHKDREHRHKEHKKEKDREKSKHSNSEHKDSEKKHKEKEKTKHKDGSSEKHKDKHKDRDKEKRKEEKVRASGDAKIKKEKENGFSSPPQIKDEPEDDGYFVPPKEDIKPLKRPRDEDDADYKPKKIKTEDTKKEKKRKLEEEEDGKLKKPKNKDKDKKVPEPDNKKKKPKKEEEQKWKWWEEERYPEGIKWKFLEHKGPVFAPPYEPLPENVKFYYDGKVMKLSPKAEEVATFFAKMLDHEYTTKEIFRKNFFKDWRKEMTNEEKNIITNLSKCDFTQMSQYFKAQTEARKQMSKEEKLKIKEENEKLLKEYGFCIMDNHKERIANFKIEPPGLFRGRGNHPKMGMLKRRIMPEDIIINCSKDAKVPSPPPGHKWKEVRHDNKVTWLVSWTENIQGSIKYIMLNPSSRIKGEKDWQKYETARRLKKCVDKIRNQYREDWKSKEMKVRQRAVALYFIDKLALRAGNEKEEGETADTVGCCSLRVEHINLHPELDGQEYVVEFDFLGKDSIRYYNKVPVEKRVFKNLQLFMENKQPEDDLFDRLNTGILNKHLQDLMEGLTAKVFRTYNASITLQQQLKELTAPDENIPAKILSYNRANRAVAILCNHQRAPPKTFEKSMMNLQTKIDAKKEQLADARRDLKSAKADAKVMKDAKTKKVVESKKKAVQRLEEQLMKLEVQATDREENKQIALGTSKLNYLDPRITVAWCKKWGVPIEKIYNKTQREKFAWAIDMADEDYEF

[16] = system: Nucleic Acid; experiment: Binding affinity to calf thymus DNA increase in DNA viscosity at 12 to 60 uM by viscosimetric titration assay; format: nucleic-acid assay; details: Bos taurus
In short: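 Relative viscosity of ctDNA (3.11 × 10^-8 M) with compound at 12–60 × 10^-6 M was measured by automated microviscometry in a 1.6 mm capillary at 25 °C, in 10 mM Tris, pH 7.4. Solution density was also measured.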

[17] = system: Nucleic Acid; experiment: Binding affinity to calf thymus DNA at 11 to 58 uM by LD spectroscopy; format: nucleic-acid assay; details: Bos taurus
In short: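 Flow LD spectra were recorded in a Couette cell (1 mm path) from 210 to 550 nm at 25 °C in 10 mM Tris. ctDNA was modified by compound at 11–58 × 10^-6 M.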

[18] = system: Nucleic Acid; experiment: Binding affinity to calf thymus DNA assessed as melting temperature at 12.4 uM by thermal denaturation study; format: nucleic-acid assay; details: Bos taurus
[19] = system: HL-60; experiment: Induction of necrosis in human HL60 cells at 5 to 25 uM incubated for 72 hrs by AnnexinV/propidium iodide staining method; format: functional, cell-based
In short: (§2)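 HL-60 cells (1.5 × 10^5) were exposed to compound, then stained 10 min with Annexin V-FITC in HEPES/CaCl2/NaCl binding buffer. Cells were washed, briefly stained with propidium iodide and analysed by flow cytometry for apoptotic and necrotic fractions. Mean ± SD of at least three independent experiments.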

[20] = system: HL-60; experiment: Induction of necrosis in human HL60 cells at 5 to 25 uM incubated for 48 hrs by AnnexinV/propidium iodide staining method; format: functional, cell-based; in short: as §2
[21] = system: HL-60; experiment: Induction of caspase-3 activation in human HL60 cells at 5 to 25 uM incubated for 24 to 72 hrs by FACS assay; format: functional, cell-based
In short: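 HL-60 cells (RPMI with 10% heat-inactivated FCS, 37 °C, 5% CO2) were seeded in dishes and treated 24, 48 or 72 h. Cells were fixed and permeabilized 20 min on ice, then stained 30 min at RT with FITC anti-active caspase-3 antibody. Read-out was the percentage of positive cells by flow cytometry. Mean ± SD of at least three independent experiments; ANOVA with Tukey.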

SMILES	Activity [1]	Activity [2]	Activity [3]	Activity [4]	Activity [5]	Activity [6]	Activity [7]	Activity [8]	Activity [9]	Activity [10]	Activity [11]	Activity [12]	Activity [13]	Activity [14]	Activity [15]	Activity [16]	Activity [17]	Tm [18]	Activity [19]	Activity [20]	also measured
CCNC(=N)Nc1ccc2cc3ccc(NC(=N)NCC)cc3nc2c1.Cl.Cl.O	inactive	inactive	inactive	inactive	inactive	inactive	inactive	inactive	inactive	84.97%	80.03%	86.85%	78.56%	71.98%	Active	Active	Active	84 °C	inactive	inactive	Activity [21]: inactive
CCCCCCNC(=N)Nc1ccc2cc3ccc(NC(=N)NCCCCCC)cc3nc2c1.Cl.Cl.O	11.36%	11.65%	23.84%	27.77%	27.52%	70.31%	48.93%	45.1%	41.77%	33.13%	52.7%	40.67%	72.18%	76.71%	Active	Active	Active	89 °C	Active	Active	Activity [21]: Active
